The text below walks through data of ChEMBL document CHEMBL1667803, “Inhibitory effects of ethacrynic acid analogues lacking the α,β-unsaturated carbonyl unit and para-acylated phenols on human cancer cells” (2011).

Active and inactive are the calls of the source. No cut-off for these calls is given here.

As a reminder, the inhibition is the relative decrease from the control value, in per cent. A word on the IC20: it is the point of the concentration-response curve where the effect stands at 20%.

Holding throughout (type): functional
Test [1] is described as follows: (§1) Inhibition of migration of human Hs578Ts(i)8 cells at 100 uM after 24 hrs. The method in brief: (§2)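 Wound-healing migration assay. Confluent monolayers were washed twice with PBS and scratched to leave a gap of about 1500 µm, then imaged. Fresh medium was added with or without compound, at concentrations set from the 24 h MTT assay. The wound was imaged again after 24 h. Migration was quantified against the earlier images as migratory velocity (µm/h).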

The nature of test [2]: […] human Hs578Ts(i)8 cells assessed as reduction in cell viability after 24 hrs. The essentials: (§3)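 MTT viability assay. Cells seeded at 1.5×10^4 per well in medium with 5% FBS and penicillin/streptomycin, then grown 24 h at 37 °C in 5% CO2. Treated 24 h at 1, 5, 10, 20, 40, 60, 80 and 100 μM. Half the medium was removed before adding MTT, and optical density was read. Three independent experiments were run per concentration. OD80/IC20 (20% inhibition) was read from the graphs.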

Test [3] concerns LNCaP C4-2B. Description: Inhibition of migration of human C4-2B cells at 100 uM after 24 hrs. The method in brief:
as §2

In test [4] the test system is LNCaP C4-2B. Description: […] human C4-2B cells assessed as reduction in cell viability after 24 hrs. The essentials: as §3
For the next test, the species on record is Homo sapiens. The test is described as §1. The essentials: as §2

As for `CCC(=O)c1ccc(O)c(C)c1C`, the inhibition at 100 µM in test [1] came out at 17%. In addition, the IC20 (in test [2]; in the test with LNCaP C4-2B [4]) was more than 100 µM in each case. The inhibition entry in the test on LNCaP C4-2B [3] was “inactive”.
As to `CCC(=O)c1ccc(O)cc1C`, the inhibition at 100 µM in test [1] stood at 86%; with LNCaP C4-2B [3], 65%. Besides, the 20% effect concentration (IC20) (in test [2]; in the test with LNCaP C4-2B [4]) was more than 100 µM each time.
Consider `CCCC(=O)c1ccc(OCC(=O)OCC)c(C)c1C`, for which the inhibition result in the test filed under Homo sapiens and with LNCaP C4-2B [3] was “inactive” throughout. The 20% effect concentration (IC20) in test [2] is more than 100 µM; in the test on LNCaP C4-2B [4] it was 50 µM.
Consider `CCOC(=O)COc1ccc(C(=O)CC)c(C)c1`, for which the results for the inhibition at 100 µM (in test [1]; with LNCaP C4-2B [3]) were 19% and 23%, respectively. In addition, the IC20 (in test [2]; in the test on LNCaP C4-2B [4]) was more than 100 µM each time.
Take `CCC(=O)c1ccc(OCC(=O)O)c(C)c1C`: the inhibition entry in the test filed under Homo sapiens and in the test on LNCaP C4-2B [3] was “inactive” throughout. Also, the IC20 (in test [2]; with LNCaP C4-2B [4]) was more than 100 µM throughout.
On to `CCOC(=O)COc1ccc(C(=O)CC)c(C)c1C`, for which the inhibition result in the test filed under Homo sapiens and in the test on LNCaP C4-2B [3] was “inactive” each time. Further, the concentration for an effect of 20% (IC20) (in test [2]; in the test with LNCaP C4-2B [4]) was more than 100 µM each time.
`C=C(CC)C(=O)c1ccc(OCC(=O)O)c(Cl)c1Cl` [ETHACRYNIC ACID]: the inhibition entry in the test filed under Homo sapiens and with LNCaP C4-2B [3] was “inactive” in each case. Besides, the IC20 in test [2] was 80 µM; in the test on LNCaP C4-2B [4], 10 µM.
`CCC(=O)c1ccc(O)cc1` [PAROXYPROPIONE]: the inhibition at 100 µM amounted to 28% in test [1] and 25% in the test on LNCaP C4-2B [3]. Also, the 20% effect concentration (IC20) (in test [2]; in the test on LNCaP C4-2B [4]) was more than 100 µM each time.
Take `CCCC(=O)c1ccc(OCC(=O)O)c(C)c1C`: the inhibition entry in the test listed under Homo sapiens and in the test on LNCaP C4-2B [3] was “inactive” each time. For the same compound, the IC20 (in test [2]; in the test on LNCaP C4-2B [4]) was more than 100 µM each time.
